Reference: ChEMBL document CHEMBL1149043, “Antiplatelet constituents of formosan Rubia akane” (1994)

Legend:
[1] = test system: Platelet; test: Inhibition of collagen-induced platelet aggregation in rabbit platelet assessed as aggregation at 300 uM treated 3 mins before collagen challenge by turbidimetric method; type: functional, Oryctolagus cuniculus
Summary of the method: (§1)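 Washed rabbit platelets (EDTA PRP, 4.5×10^8/ml, Tyrode's with 0.35% BSA) were preincubated 3 min at 37° with agent at 300 μM or 0.5% DMSO control. Percent aggregation was read turbidimetrically and reported as mean±SEM (n) with significance versus control.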

[2] = test system: Platelet; test: Inhibition of thrombin-induced platelet aggregation in rabbit platelet assessed as aggregation at 300 uM treated 3 mins before thrombin challenge by turbidimetric method; type: functional, Oryctolagus cuniculus; summary of the method: as §1
[3] = test system: Platelet; test: Inhibition of platelet activating factor-induced platelet aggregation in rabbit platelet assessed as aggregation at 300 uM treated 3 mins before platelet activating factor challenge by turbidimetric method; type: functional, Oryctolagus cuniculus; summary of the method: as §1
[4] = test system: Platelet; test: Inhibition of arachidonic acid-induced platelet aggregation in rabbit platelet assessed as aggregation at 300 uM treated 3 mins before arachidonic acid challenge by turbidimetric method; type: functional, Oryctolagus cuniculus; set-up: scale not given: the % may be the effect or the level left; summary of the method: as §1
[5] = test system: Platelet; test: Inhibition of thrombin-induced platelet aggregation in rabbit platelet assessed as aggregation at 50 uM treated 3 mins before thrombin challenge by turbidimetric method; type: functional, Oryctolagus cuniculus; set-up: scale not given: the % may be the effect or the level left
Summary of the method: (§2)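 Rabbit platelets, washed from EDTA PRP and suspended at 4.5×10^8/ml in Tyrode's/0.35% BSA, were preincubated 3 min at 37° with agent at 50 μM, with 0.5% DMSO as control. Turbidimetric percent aggregation is given as mean±SEM (n).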

[6] = test system: Platelet; test: Inhibition of collagen-induced platelet aggregation in rabbit platelet assessed as aggregation at 50 uM treated 3 mins before collagen challenge by turbidimetric method; type: functional, Oryctolagus cuniculus; set-up: scale not given: the % may be the effect or the level left; summary of the method: as §2
[7] = test system: Platelet; test: Inhibition of platelet activating factor-induced platelet aggregation in rabbit platelet assessed as aggregation at 50 uM treated 3 mins before platelet activating factor challenge by turbidimetric method; type: functional, Oryctolagus cuniculus; set-up: scale not given: the % may be the effect or the level left; summary of the method: as §2
[8] = test system: Platelet; test: Inhibition of arachidonic acid-induced platelet aggregation in rabbit platelet assessed as aggregation at 50 uM treated 3 mins before arachidonic acid challenge by turbidimetric method; type: functional, Oryctolagus cuniculus; set-up: scale not given: the % may be the effect or the level left; summary of the method: as §2
[9] = test system: Platelet; test: Antiplatelet activity against rabbit platelet assessed as inhibition of collagen-induced platelet aggregation treated 3 mins before collagen challenge by turbidimetric method; type: functional, cell-based; conditions: Oryctolagus cuniculus
[10] = test system: Platelet; test: Antiplatelet activity against rabbit platelet assessed as inhibition of arachidonic acid-induced platelet aggregation treated 3 mins before arachidonic acid challenge by turbidimetric method; type: functional, cell-based; conditions: Oryctolagus cuniculus

Row | SMILES | Platelet aggregation [1] [%] | Percent platelet aggregation [2] [%] | Platelet aggregation [3] [%] | Activity [4] [%] | Activity [5] [%] | Activity [6] [%] | Activity [7] [%] | Activity [8] [%] | Activity [9] | Activity [10]
1 | CC(=O)O[C@H]1[C@H](O)[C@@H](CO)O[C@@H](Oc2cc3c(c(O)c2C)C(=O)c2ccc(O)cc2C3=O)[C@@H]1O[C@@H]1O[C@H](C)[C@@H](O)[C@H](O)[C@@H]1O | 82.4 | 82.4 | 81.5 | 90.6 |  |  |  |  |  | 
2 | CC(=O)Oc1ccccc1C(=O)O [ASPIRIN] |  |  |  |  | 91.9 | 85.4 | 90.5 | 0 |  | 
3 | O=C1c2ccccc2C(=O)c2c(O)cc(O[C@@H]3O[C@H](CO)[C@@H](O)[C@H](O)[C@H]3O)cc21 | 0 | 85.2 | 65.5 | 71.9 |  |  |  |  | Dose-dependent effect | 
4 | O=C1c2ccccc2C(=O)c2c1cc(O[C@@H]1O[C@H](CO[C@@H]3OC[C@@H](O)[C@H](O)[C@H]3O)[C@@H](O)[C@H](O)[C@H]1O)c(CO)c2O [LUCIDIN PRIMEVOROSIDE] | 83.5 | 92.2 | 89.1 | 88.5 |  |  |  |  |  | 
5 | O=C1c2ccccc2C(=O)c2c(O)cc(O)cc21 [XANTHOPURPURIN] | 3.8 | 86.9 | 82.6 | 85 |  |  |  |  |  | 
6 | COC(=O)c1c(CC=C(C)C)c(O[C@@H]2O[C@H](CO)[C@@H](O)[C@H](O)[C@H]2O)c2ccccc2c1O[C@@H]1O[C@H](CO)[C@@H](O)[C@H](O)[C@H]1O | 81.2 | 91.3 | 90.3 | 86.9 |  |  |  |  |  | 
7 | Cc1c(O[C@@H]2O[C@H](CO)[C@@H](O)[C@H](O)[C@H]2O[C@@H]2O[C@H](C)[C@@H](O)[C@H](O)[C@@H]2O)cc2c(c1O)C(=O)c1ccc(O)cc1C2=O | 84 | 87 | 89.4 | 83.4 |  |  |  |  |  | 
8 | COC(=O)c1c2c(c3ccccc3c1O)OC(C)(C)C=C2 [MOLLUGIN] | 34.1 | 90.9 | 62.5 | 0 |  |  |  |  |  | Dose-dependent effect
9 | Cc1c(O)cc2c(c1O)C(=O)c1ccc(O)cc1C2=O | 8.2 | 85.5 | 77.8 | 83 |  |  |  |  | Dose-dependent effect | 
10 | Cc1ccc2c(c1O)C(=O)c1ccccc1C2=O | 85.7 | 88.7 | 82.3 | 81.6 |  |  |  |  |  | 
